Assay outcomes deposited in PubChem by several laboratories.
SENP6 block – SENP6 protease inhibition; Q9GZR1; Recombinant SENP6 catalytic domain, aminoluciferin luminescence; inhibition, % at 10 µM; 330,000 compounds, 1.8% hits; AID 2599;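 active = inhibition above about 50% at the single tested dose, limit read from the data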
SENP8 block-1 – inhibitors of human SENP8 protease; AID 602440; 360,000 compounds, 0.64% hits; Q96LD8; recombinant SENP8, Nedd8 substrate fluorescence; inhibition, % at 20 µM; in the data active = inhibition mostly above about 40%, no sharp cut-off; inactive = mostly below about 27%
Target sequence (Q96LD8 whole entry, looked up): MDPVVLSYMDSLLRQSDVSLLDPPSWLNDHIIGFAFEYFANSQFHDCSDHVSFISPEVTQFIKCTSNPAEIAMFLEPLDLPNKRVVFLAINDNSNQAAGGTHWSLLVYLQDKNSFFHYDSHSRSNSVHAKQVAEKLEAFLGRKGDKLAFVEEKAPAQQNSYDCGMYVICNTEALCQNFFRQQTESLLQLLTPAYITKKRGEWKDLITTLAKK
SENP8 block-2 – blocks the human protease SENP8. Q96LD8. purified SENP8, Z-RLRGG-aminoluciferin cleavage, luminescence. inhibition, % at 10 µM. 330,000 compounds, 1.2% hits. AID 2540; in the data active = inhibition above about 50%
HSP90 refold inh – blocks HSP90-mediated luciferase refolding in reticulocyte lysate; inhibition, % at 5.6 µM; 290,000 compounds, 0.91% hits; Rabbit reticulocyte lysate, luciferase refolding luminescence, 3 h; AID 1789;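 active = inhibition above the screen-wide mean plus 3 SD, computed separately per campaign, cut at about 16% in these data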;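 also: inhibitors lower the luminescence because luciferase stays unfolded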
SENP1 FRET inh – blocks the human SENP1 SUMO protease catalytic domain; recombinant SENP1 catalytic domain, CyPet-SUMO1-YPet FRET cleavage; inhibition, % at 10 µM; 360,000 compounds, 0.21% hits;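 active = inhibition at least 30% at 10 µM, raw YFP signal under a set limit, fluorescence ratio 0.5 to 1.5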
Target sequence (Q9P0U3 419-644 limits assumed): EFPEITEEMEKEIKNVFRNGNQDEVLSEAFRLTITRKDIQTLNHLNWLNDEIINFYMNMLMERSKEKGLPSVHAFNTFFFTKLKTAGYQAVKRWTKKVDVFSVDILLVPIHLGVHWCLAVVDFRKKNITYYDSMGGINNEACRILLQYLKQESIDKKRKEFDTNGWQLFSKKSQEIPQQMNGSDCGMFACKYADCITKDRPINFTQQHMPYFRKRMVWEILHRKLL
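Compound: 10 µM single point, 0.5% DMSO; Test system: hSENP1 catalytic domain, recombinant; Timing: 50 min reaction at room temperature; Technique: FRET, CFP and YFP emission; Control set: no-enzyme wells low, DMSO-plus-enzyme wells high control.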
SENP7 block – inhibitors of human SENP7 protease. Q9BQF6. inhibition, % at 5 µM. 330,000 compounds, 1.5% hits. recombinant SENP7, Z-RLRGG-aminoluciferin luminescence, 40 min;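 active = inhibition above about 50% at the single test dose, limit read from the data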
SENP8 conf – human SENP8 inhibition, confirmed; inhibition, % at 12.5 µM; 6,200 compounds, 40% hits; Recombinant SENP8, Z-RLRGG-aminoluciferin luminescence, 60 min; shares compounds with SENP7 block;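 active = mean inhibition across replicates above about 50%, limit read from the data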
SENP6 conf – confirmation of human SENP6 protease inhibitors. inhibition, % at 12.5 µM. recombinant SENP6, Z-RLRGG-aminoluciferin luminescence. shares compounds with SENP7 block. 6,200 compounds, 58% hits
SENP7 confirm – confirmation of human SENP7 protease inhibitors; inhibition, % at 12.5 µM; shares compounds with SENP7 block; 6,200 compounds, 69% hits; recombinant SENP7, Z-RLRGG-aminoluciferin luminescence, 40 min; AID 488917
Casp3 select – caspase-3 inhibition (SENP selectivity assay) | 6,200 compounds, 60% hits | shares compounds with SENP7 block | AID 488918 | inhibition, % at 12.5 µM | purified caspase-3, Z-DEVD-aminoluciferin luminescence, 60 min;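 active = mean inhibition above about 50%, limit read from the data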
Target sequence (P42574 28-227 limits assumed): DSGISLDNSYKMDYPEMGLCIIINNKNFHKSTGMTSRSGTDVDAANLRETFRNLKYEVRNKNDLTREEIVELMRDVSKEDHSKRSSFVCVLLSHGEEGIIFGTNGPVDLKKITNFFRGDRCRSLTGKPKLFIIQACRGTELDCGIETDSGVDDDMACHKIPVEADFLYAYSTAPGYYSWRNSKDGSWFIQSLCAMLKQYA
Luc interf – counter-screen for SENP inhibitors: luminescence interference | shares compounds with SENP7 block | Pre-incubated SENP8/Z-RLRGG-aminoluciferin, luciferase luminescence interference | inhibition, % at 12.5 µM | 6,200 compounds, 39% hits;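 active = mean inhibition above about 50% when retested at one dose, limit read from the data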
Numbers stand for hits; - = inactive; . = no result given. An excerpt weighted towards active compounds, which were near 2.9% of everything screened.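 The calls were made as follows, unless noted: active = mean inhibition above about 50% in the one-dose retest (limit read from the data); inactive = the rest.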

SMILES | SENP6 block | SENP8 block-1 | SENP8 block-2 | HSP90 refold inh | SENP1 FRET inh | SENP7 block | SENP8 conf | SENP6 conf | SENP7 confirm | Casp3 select | Luc interf
COc1ccc(C(c2nnnn2C(C)C)N2CCN(C(=O)c3ccco3)CC2)cc1 (stereo not drawn) | - | - | - | - | - | - | . | . | . | . | .
O=C(/C=C/Nc1ccc(Oc2ccccc2)cc1)c1ccco1 | 95 | - | 95 | - | - | 98 | - | 98 | 102 | 95 | -
Brc1ccc(/C=N/Nc2ccccn2)cc1 | - | - | - | - | - | 65 | - | - | 86 | - | -
CSc1cccc(NC(=O)c2cnn3ccccc23)c1 | 76 | - | - | - | - | 71 | 72 | 70 | 91 | 65 | 72
NC(=O)COC(=O)c1ccccc1Nc1ccc(SC(F)F)cc1 | 64 | - | - | - | - | - | 61 | 60 | 77 | - | 69
CCC(C)Nc1ccc(NC(C)CC)cc1 (stereo not drawn) | - | - | - | . | - | - | . | . | . | . | .
CN(C(=O)COC(=O)c1cccnc1Nc1ccccc1F)C1CCS(=O)(=O)C1 (stereo not drawn) | 58 | - | - | - | - | 56 | - | - | 74 | 75 | 53
O=C(/C=C/c1ccc2c(c1)OCO2)c1ccc(F)cc1 | - | - | - | - | - | - | . | . | . | . | .
CN(C(=O)c1ccc(F)cc1)c1ccc(OCC(=O)Nc2ccccc2C(=O)O)cc1 | - | - | - | . | - | - | . | . | . | . | .
COC(=O)CSc1nnc(C2COc3ccccc3O2)n1-c1ccccc1 (stereo not drawn) | - | - | - | - | - | 76 | - | - | - | - | -
Cc1cccc(NC(=O)CN(C)C(=O)C2CC2)c1C | - | - | - | . | - | - | . | . | . | . | .
Cc1nn(CC(=O)NCc2ccccc2)c(C)c1[N+](=O)[O-] | - | - | - | - | - | - | . | . | . | . | .
Cc1c(CC(=O)N[C@@H](C)C(=O)O)c(=O)oc2cc3c(cc12)CCC(C)(C)O3 | - | - | - | - | - | - | . | . | . | . | .
COc1ccc(Cl)cc1NC(=O)CCN1C(=O)C2C3CCC(C3)C2C1=O (stereo not drawn) | - | - | - | - | - | - | . | . | . | . | .
O=C(N/N=C/c1cc2c(cc1[N+](=O)[O-])OCO2)c1ccccn1 | - | - | - | - | - | - | . | . | . | . | .
CC1(C(=O)NS(=O)(=O)c2ccc3ccccc3c2)CCN1C(=O)Cc1ccc(Cl)cc1Cl (stereo not drawn) | . | - | . | . | - | . | . | . | . | . | .
COc1ccc(-c2csc(NC(=O)c3ccccc3Br)c2C(=O)O)cc1 | 53 | - | - | - | - | - | - | - | 68 | - | 62
O=C(Nc1cccnc1Cl)c1cc2ccccc2o1 | 70 | - | - | - | - | 63 | 60 | 61 | 89 | 81 | 72
COc1cccc(CNC(=O)[C@@H]2CCCN2C(=O)[C@@H]2CCCN2C(=O)c2cccc3ccccc23)c1 | . | - | . | . | - | . | . | . | . | . | .
O=C(COc1ccc(Cl)cc1)c1ccc(O)cc1O | 58 | - | - | - | - | - | 54 | - | 72 | 67 | 53
Cc1onc(-c2ccccc2)c1C(=O)Nc1ccc(Br)cc1Cl | - | - | - | - | - | - | . | . | . | . | .
O=S(=O)(c1ccc(SCCOc2ccc(Cl)cc2)nc1)N1CCCC1 | - | - | - | . | - | - | . | . | . | . | .
CCOc1ccccc1NC(=O)C1CCN(c2ccc(S(=O)(=O)N3CCCC3)cc2)CC1 | - | - | - | - | - | - | . | . | . | . | .
Cc1ccc([C@@H]2CC(=O)[C@@H]3CN(S(=O)(=O)c4ccc(C)cc4)[C@H](c4ccc(Cl)cc4)C[C@@H]3N2S(=O)(=O)c2ccc(C)cc2)cc1 | . | - | . | . | - | . | . | . | . | . | .
Cn1c(COc2ccccc2Br)nc2ccccc21 | 69 | - | 60 | - | - | - | 52 | 71 | 91 | 63 | -
SMILES | SENP6 block | SENP8 block-1 | SENP8 block-2 | HSP90 refold inh | SENP1 FRET inh | SENP7 block | SENP8 conf | SENP6 conf | SENP7 confirm | Casp3 select | Luc interf
CCOc1cc2c(C#N)c(N(CC)CC)nc(N)c2c(N)n1 | 72 | - | - | . | - | - | - | - | - | - | -
O=C(/C=C/c1ccco1)Nc1scc(-c2ccccc2)c1C(=O)O | 98 | - | 97 | - | - | 95 | 98 | 99 | 102 | 98 | 97
Brc1ccccc1-n1nnc(-c2nccs2)n1 | 61 | - | 55 | - | - | 56 | - | - | 79 | 66 | 65
Fc1ccc(-n2nnc(-c3ccccc3)n2)cc1 | - | - | - | - | - | - | . | . | . | . | .
Cn1cccc1C(=O)Nc1ccc(N2CCOCC2)cc1 | - | - | - | . | - | 62.0 | 58.8 | 53.6 | 82.3 | 84.7 | -
COc1ccc(-c2csc(Nc3cccc(C)n3)n2)cc1 | 90.4 | - | 87.7 | - | - | 81.2 | - | 81.1 | 96.3 | 53.7 | -
CCOC(=O)CSC1=NC(=O)/C(=C\c2ccc(OC(C)=O)cc2)S1 | 72 | - | - | - | - | 78 | 57 | 52 | 73 | - | 77
C/C(=N\OC(=O)c1ccc(Cl)c(Cl)c1)c1sc(C)nc1C | 51 | - | - | - | - | - | - | - | - | - | -
CSc1cccc(NC(=O)/C=C/c2ccc(Cl)cc2)c1 | 66 | - | - | - | - | 59 | 54 | 59 | 84 | - | 51
Clc1cnc(N/N=C/c2ccco2)c(Cl)c1 | 81 | - | 61 | - | - | - | - | - | - | 84 | -
COCc1cc(CNC(=O)C2CCC(=O)N(Cc3cccc(OC)c3)C2)[nH]n1 (stereo not drawn) | - | - | - | - | - | - | . | . | . | . | .
COc1ccccc1NS(=O)(=O)c1cc(N)ccc1N1CCCC1 | - | - | - | . | - | - | . | . | . | . | .
CCOc1ccc(-c2cccc(NC(=O)c3cccs3)c2)nn1 | - | - | - | . | - | - | . | . | . | . | .
O=C(Nc1ccc(C(=O)Oc2ccccc2)c(O)c1)c1ccco1 | 91 | - | 73 | - | - | 82 | 80 | 81 | 96 | 66 | -
O=C(/C=C/c1cccc(O)c1)c1ccc(N2CCOCC2)cc1 | 78 | - | - | - | - | 74 | - | - | - | - | 51
COc1cccc(Nc2nc(-c3sc(NC(=O)CC(C)C)nc3C)cs2)c1 | - | - | - | - | - | - | . | . | . | . | .
Cc1cc(Cl)ccc1OC(C)C(=O)Nc1ccc(C(=O)Nc2ccccc2C(=O)O)cc1 (stereo not drawn) | - | - | - | - | - | - | . | . | . | . | .
COc1ccc(NC(=O)c2ccc3c(c2)OCO3)cc1Cl | 80 | - | 83 | - | - | 93 | - | 88 | 99 | 88 | -
O=[N+]([O-])c1cccc(N/N=C/c2cc([N+](=O)[O-])ccc2O)c1 | - | - | - | - | - | - | . | . | . | . | .
Cc1cc(NC(=O)c2ccccc2F)on1 | - | - | - | - | - | - | . | . | . | . | .
